In assay [1] the target is T1, 3',5'-cyclic-AMP phosphodiesterase 4B (Homo sapiens, UniProt Q07343). As to the kind of experiment: Inhibition of PDE4B1 (unknown origin) expressed in sf9 cells using cAMP as substrate preincubated at 30 uM for 15 mins before substrate addition measured after 1 hr by luminescence assay. In outline: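 His-tagged PDE4B1 was expressed in baculovirus-infected Sf9 cells (lysed 48 h post infection) and purified on Ni-NTA. 10 ng of enzyme was preincubated 15 min with compound or DMSO vehicle, then given cAMP substrate for 1 h. The reaction was stopped and detection reagent added for 10 min in the dark before reading luminescence. % inhibition = (RLU vehicle − RLU inhibitor)/RLU vehicle × 100, at a single screening concentration.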

The target of assay [2] is T1, 3',5'-cyclic-AMP phosphodiesterase 4B. As to the kind of experiment: Inhibition of PDE4B1 (unknown origin) expressed in sf9 cells using cAMP as substrate preincubated for 15 mins before substrate addition measured after 1 hr by luminescence assay. In outline:
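Ni-NTA-purified His-tagged PDE4B1 from baculovirus-infected Sf9 cells was used at 10 ng per reaction. Enzyme was preincubated 15 min with compound (9 concentrations) or DMSO, then cAMP for 1 h. After stop solution and 10 min detection reagent in the dark, luminescence was read. % inhibition was taken versus vehicle RLU. IC50 came from nonlinear regression of the dose-response curve and is given as mean ± SD.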

The structures appear in SMILES notation.

As usually defined, the inhibition is the relative decrease from the control value, in per cent. For orientation: IC50 means the concentration needed to halve the response being measured. A lower IC50 goes with greater potency.

T1 sequence (Q07343 whole entry): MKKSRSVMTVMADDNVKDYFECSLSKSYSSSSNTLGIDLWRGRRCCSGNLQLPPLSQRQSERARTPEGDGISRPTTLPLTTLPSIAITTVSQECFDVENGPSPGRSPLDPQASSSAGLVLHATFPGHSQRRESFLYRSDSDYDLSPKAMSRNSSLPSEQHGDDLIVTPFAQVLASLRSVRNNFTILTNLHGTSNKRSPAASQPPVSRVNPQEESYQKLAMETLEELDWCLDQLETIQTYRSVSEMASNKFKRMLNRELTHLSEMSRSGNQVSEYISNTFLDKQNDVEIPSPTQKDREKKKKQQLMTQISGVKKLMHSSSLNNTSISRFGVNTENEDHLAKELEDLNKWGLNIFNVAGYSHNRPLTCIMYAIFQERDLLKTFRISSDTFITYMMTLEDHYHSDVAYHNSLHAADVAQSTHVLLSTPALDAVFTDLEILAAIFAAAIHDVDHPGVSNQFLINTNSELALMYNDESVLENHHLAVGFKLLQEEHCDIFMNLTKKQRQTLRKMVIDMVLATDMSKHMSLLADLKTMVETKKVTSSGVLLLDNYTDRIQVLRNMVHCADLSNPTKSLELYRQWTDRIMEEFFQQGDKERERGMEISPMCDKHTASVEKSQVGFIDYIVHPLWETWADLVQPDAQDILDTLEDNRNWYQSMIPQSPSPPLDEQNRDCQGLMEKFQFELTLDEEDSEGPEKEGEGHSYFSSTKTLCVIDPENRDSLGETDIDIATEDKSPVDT

Take `COc1ccc(-c2nc3cc(S(N)(=O)=O)cc4c3n2-c2ccccc2O4)cc1`: in assay [1], the inhibition is 66.5%.

As to `COc1cc(-c2nc3cc(S(N)(=O)=O)cc4c3n2-c2ccccc2O4)ccc1O`, the inhibition in assay [1] was determined as 82.4%.

The molecule `CCN(CC)c1ccc(-c2nc3cc(S(N)(=O)=O)cc4c3n2-c2ccccc2O4)c(O)c1` showed an inhibition in assay [1] of 19.7%.

Molecule `NS(=O)(=O)c1cc2c3c(c1)nc(-c1ccc(Cl)cc1)n3-c1ccccc1O2` returned an inhibition in assay [1] of 80.3%.

For `NS(=O)(=O)c1cc2c3c(c1)nc(-c1ccccc1)n3-c1ccccc1O2`, in assay [1], the inhibition was 79.7%.

The molecule `NS(=O)(=O)c1cc2c3c(c1)nc(-c1cccc([N+](=O)[O-])c1)n3-c1ccccc1O2` yielded an inhibition in assay [1] of 66.8%.

In the case of `NS(=O)(=O)c1cc2c3c(c1)nc(-c1ccccc1Cl)n3-c1ccccc1O2`, in assay [1], the inhibition came to 76.3%.

With `NS(=O)(=O)c1cc2c3c(c1)nc(-c1cccc(O)c1)n3-c1ccccc1O2`, in assay [1], the inhibition came to 87.6%.

With `NS(=O)(=O)c1cc2c3c(c1)nc(-c1c(Cl)cccc1Cl)n3-c1ccccc1O2`, the inhibition in assay [1] worked out at 80.2%.

`NS(=O)(=O)c1cc2c3c(c1)nc(-c1cc(Br)ccc1F)n3-c1ccccc1O2`: in assay [2], it took 530 nM to reach half-maximal inhibition (IC50) and the inhibition entry was “Dose-dependent effect”. In assay [1], this molecule gave an inhibition of 92.9%.

Turning to `NS(=O)(=O)c1cc2c3c(c1)nc(-c1ccccc1O)n3-c1ccccc1O2`, the half-maximal inhibitory concentration (IC50) in assay [2] was determined as 3310 nM. In addition, the inhibition result was “Dose-dependent effect” in assay [2] and 89.3% in assay [1].

As for `NS(=O)(=O)c1cc2c3c(c1)nc(-c1cccc(Br)c1)n3-c1ccccc1O2`, in assay [2], the IC50 came out at 1230 nM and the inhibition result is “Dose-dependent effect”. Also, the inhibition in assay [1] amounted to 89.7%.

For the molecule `NS(=O)(=O)c1cc2c3c(c1)nc(-c1ccccc1Br)n3-c1ccccc1O2`, in assay [1], the inhibition stood at 81%.

For `NS(=O)(=O)c1cc2c3c(c1)nc(-c1ccc(O)cc1)n3-c1ccccc1O2`, in assay [1], the inhibition was 88.8%.

Source of the values: ChEMBL document CHEMBL2331491, “Novel imidazophenoxazine-4-sulfonamides: their synthesis and evaluation as potential inhibitors of PDE4” (Bioorg Med Chem, 2013).
